Published values pooled from the literature.
Lines come from different studies, so protocols differ.
MAOB: Amine oxidase [flavin-containing] B (MAOB, Homo sapiens, UniProt P27338)
ADRB1: Beta-1 adrenergic receptor (ADRB1, Homo sapiens, UniProt P08588)

C#CCNc1nc(NCCCC2CCN(Cc3ccccc3)CC2)c(C#N)c(-c2ccccc2)c1C#N  IC50 (MAOB; enzyme activity; inhibitor; fluorescence; with preincubation): > 100 µM
CCOc1ccccc1OCCN[C@H](C)Cc1ccc(OC)c(S(N)(=O)=O)c1  IC50 (ADRB1; ligand displacement; radioligand): 2.5 µM
COc1cc(C(=O)N2CC[C@@H](O)[C@@H](N)C2)cc2nc(-c3cc4ccccc4n3CC3CC3)n(C)c12  IC50 (MAOB; enzyme activity; inhibitor): 15.8 µM
COc1ccc(/C=C/C(=O)N2CCN(Cc3ccccc3)CC2)cc1OC  IC50 (MAOB; enzyme activity; inhibitor; fluorescence): 1.9 µM
O=[N+]([O-])c1cc(Cl)c(O)c(Cl)c1  IC50 (Sulfotransferase 1A1 (SULT1A1, Homo sapiens, UniProt P50225, R213H); enzyme activity; inhibitor): 0.7 µM
C#CCN(C)c1nc(NCCCCC2CCN(Cc3ccccc3)CC2)c(C#N)c(-c2ccccc2)c1C#N  IC50 (MAOB; enzyme activity; inhibitor; fluorescence; with preincubation): > 100 µM
CSCC[C@@H]1NC(=O)[C@H](Cc2c[nH]c3ccccc23)NC(=O)[C@H](CCCCN)NC(=O)[C@@H](NC(=O)[C@H](C)N)CSSC[C@@H](C(=O)NCC(=O)NCC(=O)NCC(N)=O)NC(=O)[C@H](Cc2ccc(O)cc2)NC(=O)CNC(=O)[C@H](CCC(=O)O)NC(=O)[C@H](CCC(=O)O)NC1=O  IC50 (Lysine-specific demethylase 4C (KDM4C, Homo sapiens, UniProt Q9H3R0); enzyme activity; inhibitor; TR-FRET): ~520 µM
C[C@H](N)Cn1ncc2ccc3c(c21)CCCO3  IC50 (ADRB1; ligand displacement; radioligand): 5 µM
C#CCNc1nc(NCCC2CCN(Cc3ccccc3)CC2)c(C#N)c(-c2ccccc2)c1C#N  IC50 (MAOB; enzyme activity; inhibitor; fluorescence; with preincubation): > 100 µM
COc1ccc2c(c1)[nH]c1c(C)nccc12  IC50 (MAOB; enzyme activity; inhibitor): 37.5 µM
[Ba+2].[Cl-].[Cl-]  IC50 (Inward rectifier potassium channel 2 (KCNJ2, Homo sapiens, UniProt P63252); ion current; inhibitor): 8.2 µM
COc1ncccc1-c1cnn2ccc(N3CCN(C(=O)OC(C)C)CC3)nc12  IC50 (MAOB; enzyme activity; inhibitor): > 30 µM
O=c1c2ccccc2[se]n1-c1ccccc1  IC50 (ung (Escherichia coli, UniProt P12295); enzyme activity; inhibitor): > 200 µM
